From ChEMBL document CHEMBL1649117, “GRL-02031, a novel nonpeptidic protease inhibitor (PI) containing a stereochemically defined fused cyclopentanyltetrahydrofuran potent against multi-PI-resistant human immunodeficiency virus type 1 in vitro” (Antimicrob Agents Chemother, 2009)

Assays:
[1] = tested on: Human immunodeficiency virus 1; assay: Antiviral activity against HIV1 ERS104pre infected in human PHA-PBC assessed as inhibition of p24 Gag protein production by ELISA; format: functional, organism-based; settings: Human immunodeficiency virus 1, ERS104pre
Procedure, shortened: (§1)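 Phytohemagglutinin-stimulated PBMs (10^6/ml) infected with 50 TCID50s of each primary isolate, cultured with or without drug in 10-fold serial dilutions. On day 7, supernatant p24 Gag was measured by automated chemiluminescent enzyme immunoassay. Triplicate.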

[2] = tested on: Human immunodeficiency virus 1; assay: Antiviral activity against HIV1 A harboring L10I/I15V/E35D/N37E/K45R/I54V/L63P/A71V/V82T/L90M/I93L/C95F in protease encoding region infected in human PHA-PBC assessed as inhibition of p24 Gag protein production by ELISA; format: functional, organism-based; settings: Human immunodeficiency virus 1, A; procedure, shortened: as §1
[3] = tested on: Human immunodeficiency virus 1; assay: Ratio of EC50 for HIV1 A harboring L10I/I15V/E35D/N37E/K45R/I54V/L63P/A71V/V82T/L90M/I93L/C95F in protease encoding region to EC50 for HIV1 ERS104pre; format: functional
[4] = tested on: Human immunodeficiency virus 1; assay: Antiviral activity against HIV1 B harboring L10I/I15V/E35D/N37E/K45R/I54V/L63P/A71V/V82T/L90M/I93L/C95F in protease encoding region infected in human PHA-PBC assessed as inhibition of p24 Gag protein production by ELISA; format: functional, organism-based; settings: Human immunodeficiency virus 1, B
Procedure, shortened: (§2)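 Phytohemagglutinin-stimulated PBMs (10^6/ml) infected with 50 TCID50s of each primary isolate, cultured with or without drug in 10-fold serial dilutions. On day 7, supernatant p24 Gag was measured by automated chemiluminescent enzyme immunoassay. […] Triplicate.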

[5] = tested on: Human immunodeficiency virus 1; assay: Antiviral activity against HIV1 MOKW infected in human PHA-PBC assessed as inhibition of p24 Gag protein production by ELISA; format: functional, organism-based; settings: Human immunodeficiency virus 1, MOKW; procedure, shortened: as §2
[6] = tested on: Human immunodeficiency virus 1; assay: Ratio of EC50 for HIV1 C harboring L10I/I15V/K20R/L24I/M36I/M46L/I54V/I62V/L63P/K70Q/V82A/L89M in protease encoding region to EC50 for HIV1 ERS104pre; format: functional
[7] = tested on: Human immunodeficiency virus 1; assay: Ratio of EC50 for HIV1 B harboring L10I/I15V/E35D/N37E/K45R/I54V/L63P/A71V/V82T/L90M/I93L/C95F in protease encoding region to EC50 for HIV1 ERS104pre; format: functional
[8] = tested on: Human immunodeficiency virus 1; assay: Antiviral activity against HIV1 JSL harboring L10I/L24I/L33F/E35D/M36I/N37S/M46L/I54V/R57K/I62V/L63P/A71V/G73S/82A in protease encoding region infected in human PHA-PBC assessed as inhibition of p24 Gag protein production by ELISA; format: functional, organism-based; settings: Human immunodeficiency virus 1, JSL; procedure, shortened: as §2
[9] = tested on: Human immunodeficiency virus 1; assay: Ratio of EC50 for HIV1 TM harboring L10I/K14R/R41K/M46L/I54V/L63P/A71V/V82A/L90M/I93L in protease encoding region to EC50 for HIV1 ERS104pre; format: functional
Procedure, shortened: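 PHA-stimulated PBMs (10^6/ml) infected with 50 TCID50s of primary HIV-1 isolate and cultured with 10-fold serial drug dilutions. Day 7 supernatant p24 Gag measured by chemiluminescent enzyme immunoassay. […] Triplicate. Ratio is resistant isolate EC50 over reference isolate EC50.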

[10] = tested on: Human immunodeficiency virus 1; assay: Ratio of EC50 for HIV1 JSL harboring L10I/L24I/L33F/E35D/M36I/N37S/M46L/I54V/R57K/I62V/L63P/A71V/G73S/82A in protease encoding region to EC50 for HIV1 ERS104pre; format: functional
[11] = tested on: Human immunodeficiency virus 1; assay: Ratio of EC50 for HIV1 MM harboring L10I/K43T/M46L/I54V/L63P/A71V/V82A/L90M/Q92K in protease encoding region infected to EC50 for HIV1 ERS104pre; format: functional
[12] = tested on: Human immunodeficiency virus 1; assay: Antiviral activity against HIV1 TM harboring L10I/K14R/R41K/M46L/I54V/L63P/A71V/V82A/L90M/I93L in protease encoding region infected in human PHA-PBC assessed as inhibition of p24 Gag protein production by ELISA; format: functional, organism-based; settings: Human immunodeficiency virus 1, TM; procedure, shortened: as §2
[13] = tested on: Human immunodeficiency virus 1; assay: Ratio of EC50 for HIV1 G harboring L10I/V11I/T12E/I15V/L19I/R41K/M46L/L63P/A71T/V82A/L90M in protease encoding region to EC50 for HIV1 ERS104pre; format: functional
[14] = tested on: Human immunodeficiency virus 1; assay: Antiviral activity against HIV1 MM harboring L10I/K43T/M46L/I54V/L63P/A71V/V82A/L90M/Q92K in protease encoding region infected in human PHA-PBC assessed as inhibition of p24 Gag protein production by ELISA; format: functional, organism-based; settings: Human immunodeficiency virus 1, MM; procedure, shortened: as §2
[15] = tested on: Human immunodeficiency virus 1; assay: Ratio of EC50 for HIV1 NL4-3 harboring L10F/M46I/I54V/V82A amino acid substitution in protease encoding region to EC50 for HIV1 NL4-3; format: functional
Procedure, shortened: (§3)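 MT-4 cells (10^5/ml) infected with 100 TCID50s of PI-selected HIV-1NL4-3 variants or the parental strain, with or without serial drug concentrations, at 37°C. Day 7 supernatant p24 Gag measured by chemiluminescent enzyme immunoassay. […] Triplicate. Ratio is variant EC50 over wild-type EC50.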

[16] = tested on: Human immunodeficiency virus 1; assay: Ratio of EC50 for HIV1 NL4-3 harboring L10F/L33F/M46I/I47V/Q58E/V82I/I84V/I85V amino acid substitution in protease encoding region to EC50 for HIV1 NL4-3; format: functional; procedure, shortened: as §3
[17] = tested on: Human immunodeficiency virus 1; assay: Antiviral activity against HIV1 NL4-3 harboring L10F/V32I/M46I/I54M//A71V/I84V amino acid substitution in protease encoding region infected in human MT4 cells assessed as inhibition of p24 Gag protein production selected at 5 uM of amprenavir by ELISA; format: functional, organism-based; settings: Human immunodeficiency virus 1, NL4-3, MT4
Procedure, shortened: (§4)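 Cell-free passage used day-7 supernatants. Variants were then tested in MT-4 cells (10^5/ml) with 100 TCID50s, with or without drug, at 37°C. Day-7 p24 Gag was read by chemiluminescent immunoassay; EC50 vs drug-free control; triplicate.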

[18] = tested on: Human immunodeficiency virus 1; assay: Ratio of EC50 for HIV1 NL4-3 harboring L10F/L24I/M46I/L63P/A71V/G73S/V82T amino acid substitution in protease encoding region to EC50 for HIV1 NL4-3; format: functional; procedure, shortened: as §3
[19] = tested on: Human immunodeficiency virus 1; assay: Ratio of EC50 for HIV1 NL4-3 harboring L23I/K43I/M46I/I50L/G51A/A71V amino acid substitution in protease encoding region to EC50 for HIV1 NL4-3; format: functional; procedure, shortened: as §3
[20] = tested on: Human immunodeficiency virus 1; assay: Ratio of EC50 for HIV1 NL4-3 harboring M46I/V82F/I84V amino acid substitution in protease encoding region to EC50 for HIV1 NL4-3; format: functional; procedure, shortened: as §3
[21] = tested on: Human immunodeficiency virus 1; assay: Ratio of EC50 for HIV1 NL4-3 harboring L10I/G48V/I54V/L90M amino acid substitution in protease encoding region to EC50 for HIV1 NL4-3; format: functional; procedure, shortened: as §3
[22] = tested on: Human immunodeficiency virus 1; assay: Antiviral activity against HIV1 NL4-3 harboring L10I/G48V/I54V/L90M amino acid substitution in protease encoding region infected in human MT4 cells assessed as inhibition of p24 Gag protein production selected at 5 uM of saquinavir by ELISA; format: functional, organism-based; settings: Human immunodeficiency virus 1, NL4-3, MT4
Procedure, shortened: as §4, with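 “HIV-1NL4-3 (500 TCID50s) was passaged in MT-4 cells, starting at 0.01–0.03 µM PI and raising the drug generally two- to threefold as virus propagated. Cell-free” for “Cell-free”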

[23] = tested on: Human immunodeficiency virus 1; assay: Antiviral activity against HIV1 NL4-3 infected in human MT4 cells assessed as inhibition of p24 gag protein production by ELISA; format: functional, organism-based; settings: Human immunodeficiency virus 1, NL4-3, MT4
Procedure, shortened: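 MT-4 cells (10^5/ml) were infected with 100 TCID50s of HIV-1 and cultured at 37°C with or without various drug concentrations. On day 7, supernatant p24 Gag was measured by automated chemiluminescent enzyme immunoassay. […] Assays were run in triplicate.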

[24] = tested on: Human immunodeficiency virus 1; assay: Ratio of EC50 for HIV1 NL4-3 harboring L10F/D30N/K45I/A71V/T74S amino acid substitution in protease encoding region to EC50 for HIV1 NL4-3; format: functional
[25] = tested on: Human immunodeficiency virus 1; assay: Antiviral activity against HIV1 NL4-3 harboring L23I/K43I/M46I/I50L/G51A/A71V amino acid substitution in protease encoding region infected in human MT4 cells assessed as inhibition of p24 Gag protein production selected at 1 uM of atazanavir by ELISA; format: functional, organism-based; settings: Human immunodeficiency virus 1, NL4-3, MT4
Procedure, shortened: as §4, with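 “HIV-1NL4-3 (500 TCID50s) was passaged in MT-4 cells, starting at 0.01–0.03 µM PI and raising the drug generally two- to threefold as virus propagated. Cell-free” for “Cell-free”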

[26] = tested on: Human immunodeficiency virus 1; assay: Antiviral activity against HIV1 NL4-3 harboring L10F/M46I/I54V/V82A amino acid substitution in protease encoding region infected in human MT4 cells assessed as inhibition of p24 Gag protein production selected at 1 uM of Lopinavir by ELISA; format: functional, organism-based; settings: Human immunodeficiency virus 1, NL4-3, MT4; procedure, shortened: as §4
[27] = tested on: Human immunodeficiency virus 1; assay: Antiviral activity against HIV1 NL4-3 harboring L10F/D30N/K45I/A71V/T74S amino acid substitution in protease encoding region infected in human MT4 cells assessed as inhibition of p24 Gag protein production selected at 5 uM of nelfinavir by ELISA; format: functional, organism-based; settings: Human immunodeficiency virus 1, NL4-3, MT4
Procedure, shortened: as §4, with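 “HIV-1NL4-3 (500 TCID50s) was passaged in MT-4 cells, starting at 0.01–0.03 µM PI and raising the drug generally two- to threefold as virus propagated. Cell-free” for “Cell-free”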

[28] = tested on: Human immunodeficiency virus 1; assay: Antiviral activity against HIV1 NL4-3 harboring L10F/L24I/M46I/L63P/A71V/G73S/V82T amino acid substitution in protease encoding region infected in human MT4 cells assessed as inhibition of p24 Gag protein production selected at 5 uM of indinavir by ELISA; format: functional, organism-based; settings: Human immunodeficiency virus 1, NL4-3, MT4
Procedure, shortened: as §4, with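 “HIV-1NL4-3 (500 TCID50s) was passaged in MT-4 cells, starting at 0.01–0.03 µM PI and raising the drug generally two- to threefold as virus propagated. Cell-free” for “Cell-free”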

[29] = tested on: Human immunodeficiency virus 1; assay: Antiviral activity against HIV1 NL4-3 harboring M46I/V82F/I84V amino acid substitution in protease encoding region infected in human MT4 cells assessed as inhibition of p24 Gag protein production selected at 5 uM of ritonavir by ELISA; format: functional, organism-based; settings: Human immunodeficiency virus 1, NL4-3, MT4
Procedure, shortened: as §4, with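 “HIV-1NL4-3 (500 TCID50s) was passaged in MT-4 cells, starting at 0.01–0.03 µM PI and raising the drug generally two- to threefold as virus propagated. Cell-free” for “Cell-free”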

[30] = tested on: Human immunodeficiency virus 1; assay: Antiviral activity against HIV1 NL4-3 harboring L10F/L33F/M46I/I47V/Q58E/V82I/I84V/I85V amino acid substitution in protease encoding region infected in human MT4 cells assessed as inhibition of p24 Gag protein production selected at 5 uM of GRL-02031 by ELISA; format: functional, organism-based; settings: Human immunodeficiency virus 1, NL4-3, MT4; procedure, shortened: as §4
[31] = tested on: Human immunodeficiency virus 1; assay: Ratio of EC50 for HIV1 NL4-3 harboring L10F/V32I/M46I/I54M//A71V/I84V amino acid substitution in protease encoding region to EC50 for HIV1 NL4-3; format: functional; procedure, shortened: as §3

SMILES: CC(C)CN(C[C@@H](O)[C@H](Cc1ccccc1)NC(=O)O[C@H]1CO[C@H]2OCC[C@H]21)S(=O)(=O)c1ccc(N)cc1
- EC50 [1]: 3.5 nM
- EC50 [2]: 3 nM
- Ratio EC50 [3]: 1
- EC50 [4]: 26 nM
- EC50 [5]: 3 nM
- Ratio EC50 [6]: 2
- Ratio EC50 [7]: 7
- EC50 [8]: 26 nM
- Ratio EC50 [9]: 1
- Ratio EC50 [10]: 7
- Ratio EC50 [11]: 5
- EC50 [12]: 4 nM
- Ratio EC50 [13]: 2
- EC50 [14]: 17 nM

SMILES: COC(=O)N[C@H](C(=O)N[C@@H](Cc1ccccc1)[C@@H](O)CN(Cc1ccc(-c2ccccn2)cc1)NC(=O)[C@@H](NC(=O)OC)C(C)(C)C)C(C)(C)C [ATAZANAVIR]
- Ratio EC50 [15]: 10
- Ratio EC50 [16]: 8
- EC50 [17]: 3.2 nM
- Ratio EC50 [18]: 15
- Ratio EC50 [19]: 72
- Ratio EC50 [20]: 5
- Ratio EC50 [21]: 74
- EC50 [22]: 320 nM
- EC50 [23]: 4.3 nM
- Ratio EC50 [24]: 6
- EC50 [25]: 310 nM
- EC50 [26]: 41 nM
- EC50 [27]: 24 nM
- EC50 [28]: 63 nM
- EC50 [29]: 21 nM
- EC50 [30]: 36 nM
- Ratio EC50 [31]: 1
